Measured values collected from several papers.
Compare with care: the assays were run in different laboratories.
ABHD6: Monoacylglycerol lipase ABHD6 (ABHD6, Homo sapiens, UniProt Q9BV23)
DRD4: D(4) dopamine receptor (DRD4, Homo sapiens, UniProt P21917)
VASP: Vasodilator-stimulated phosphoprotein (VASP, Homo sapiens, UniProt P50552)

| SMILES | target | assay | conditions | measurement | value |
| --- | --- | --- | --- | --- | --- |
| CN(C(=O)Oc1nsnc1N1CCCCC1)c1cccc([N+](=O)[O-])c1 | ABHD6 | enzyme activity, inhibitor, fluorescence | lysate | IC50 | 1.2 µM |
| OC(c1ccc(F)cc1)C(F)(F)CCN1CCC(O)(c2ccc(Cl)cc2)CC1 (racemic) | DRD4 | cell-free assay, radioligand | – | Ki | 0.0516 µM |
| C=C1CC1CC(=O)SCCNC(=O)CCNC(=O)[C@H](O)C(C)(C)COP(=O)(O)OP(=O)(O)OC[C@H]1O[C@@H](n2cnc3c(N)ncnc32)[C@H](O)[C@@H]1OP(=O)(O)O (mixture of isomers) | IVD (Homo sapiens, UniProt P26440) | binding, absorbance | – | Kd | ~22.5 µM |
| CC(=O)N[C@@H](CO)C(=O)N[C@@H](Cc1ccccc1)C(=O)N[C@@H](CCC(=O)O)C(=O)N[C@@H](Cc1ccccc1Cl)C(=O)N1CCC[C@H]1C(=O)N1CCC[C@H]1C(=O)N1CCC[C@H]1C(=O)N1CCC[C@H]1C(=O)N[C@H](C(=O)N[C@@H](CCC(=O)O)C(=O)N[C@@H](CC(=O)O)C(=O)N[C@@H](CCC(=O)O)C(=O)N[C@@H](CC(C)C)C(N)=O)[C@@H](C)O | VASP | binding, fluorescence | – | Kd | 1.5 µM |
| C[C@H](N)Cn1ncc2ccc3c(c21)CCCO3 | D(4) dopamine receptor (DRD4, Homo sapiens, UniProt P21917, del265-296) | ligand displacement, radioligand | – | IC50 | > 100 µM |
| CCCCOc1ccc(C(=O)CCN2CCCCC2)cc1 | DRD4 | ligand displacement, radioligand | – | IC50 | 4.1 µM |
| COc1cc(C(=O)N2CC[C@@H](O)[C@@H](N)C2)cc2nc(-c3cc4ccccc4n3CC3CC3)n(C)c12 | Nuclear receptor subfamily 1 group I member 2 (NR1I2, Homo sapiens, UniProt O75469) | reporter gene, agonist, luciferase | – | EC50 | > 50.1 µM |
| CC(=O)N[C@@H](CO)C(=O)N[C@@H](Cc1ccccc1)C(=O)N[C@@H](CCC(=O)O)C(=O)N[C@@H](Cc1ccccc1)C(=O)N1CCC[C@H]1C(=O)N1CCC[C@H]1C(=O)N1CCC[C@H]1C(=O)N1CCC[C@H]1C(=O)N[C@H](C(=O)N[C@@H](CCC(=O)O)C(=O)N[C@@H](CC(=O)O)C(=O)N[C@@H](CCC(=O)O)C(=O)N[C@@H](CC(C)C)C(N)=O)[C@@H](C)O | VASP | binding, fluorescence | – | Kd | 19 µM |
| Cc1ccc(N(C)C(=O)Oc2nsnc2N2CCCCC2)cc1 | ABHD6 | enzyme activity, inhibitor, fluorescence | lysate | IC50 | 0.15 µM |
| O=P(O)(O)Oc1ccccc1OP(=O)(O)O | Signal transducer and activator of transcription 6, SH2 (Homo sapiens, UniProt P42226) | ligand displacement, FP | – | Ki | 18 µM |
| C[C@@H](NC(=O)C[C@@H](N)Cc1ccc(O)cc1)C(=O)NCC(=O)N[C@@H](Cc1ccccc1)C(=O)NNC(=O)[C@H](Cc1ccccc1)NC(=O)CNC(=O)[C@@H](C)NC(=O)C[C@@H](N)Cc1ccc(O)cc1 | Mu-type opioid receptor (Oprm1, Rattus norvegicus, UniProt P33535) | ligand displacement, radioligand | – | IC50 | 0.135 µM |
| CN(C(=O)Oc1nsnc1N1CCOCC1)C1CCCCCCC1 | ABHD6 | enzyme activity, inhibitor, fluorescence | lysate | IC50 | 0.044 µM |
